# Source: ChEMBL document CHEMBL1629548, “In vitro activities of tigecycline against clinical isolates of Aeromonas, Vibrio, and Salmonella species in Taiwan” (2008)
# How the values were obtained:
# Vibrio cholerae [1] = experiment: Antimicrobial activity against Vibrio cholerae non-O1 assessed as percent tetracyclin-resistant isolate at 0.12 to 16 ug/ml by broth microdilution method; type: functional
# Vibrio cholerae [2] = experiment: Antimicrobial activity against Vibrio cholerae non-O1 by broth microdilution method; type: functional
# How it was run: (§1)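 Tigecycline MICs for clinical isolates (Taiwan) were determined by broth microdilution over 0.03 to 128 μg/ml. A control strain was included, and its MICs had to fall within the recommended range. Susceptible, intermediate and resistant categories were assigned from the MICs using US FDA and EUCAST breakpoints.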
# Aeromonas hydrophila [3] = experiment: Antimicrobial activity against Aeromonas hydrophila assessed as percent tetracyclin-resistant isolate at 0.25 to >16 ug/ml by broth microdilution method; type: functional
# How it was run: (§2)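 Tetracycline MICs for clinical isolates were determined by broth microdilution over 0.03 to 128 μg/ml. The reported value is the rate of isolates not susceptible to tetracycline for each species or serogroup.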
# Aeromonas caviae [4] = experiment: Antimicrobial activity against Aeromonas caviae assessed as percent tetracyclin-resistant isolate at 0.25 to >16 ug/ml by broth microdilution method; type: functional; how it was run: as §2
# Aeromonas sobria [5] = experiment: Antimicrobial activity against Aeromonas sobria assessed as percent tetracyclin-resistant isolate at 0.25 to >16 ug/ml by broth microdilution method; type: functional; how it was run: as §2
# Aeromonas hydrophila [6] = experiment: Antimicrobial activity against Aeromonas hydrophila by broth microdilution method; type: functional
# How it was run: (§3)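 Clinical isolates from Taiwan; tigecycline and tetracycline MICs by broth microdilution per CLSI guidelines, tested over 0.03 μg/ml to 128 μg/ml; a control strain was included.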
# Aeromonas caviae [7] = experiment: Antimicrobial activity against Aeromonas caviae by broth microdilution method; type: functional; how it was run: as §3
# Aeromonas sobria [8] = experiment: Antimicrobial activity against Aeromonas sobria by broth microdilution method; type: functional; how it was run: as §3
# [9] = Antimicrobial activity against Salmonella serotype Choleraesuis assessed as percent tetracyclin-resistant isolate at 1 to >128 ug/ml by broth microdilution method; type: functional, Salmonella enterica subsp. enterica serovar Choleraesuis; how it was run: as §2
# Salmonella typhimurium [10] = experiment: Antimicrobial activity against Salmonella serotype Typhimurium assessed as percent tetracyclin-resistant isolate at 1 to >128 ug/ml by broth microdilution method; type: functional, Salmonella enterica subsp. enterica serovar Typhimurium; how it was run: as §2
# Salmonella [11] = experiment: Antimicrobial activity against Salmonella serogroup O7 assessed as percent tetracyclin-resistant isolate at 1 to >128 ug/ml by broth microdilution method; type: functional; how it was run: as §2
# Salmonella [12] = experiment: Antimicrobial activity against Salmonella serogroup O8 assessed as percent tetracyclin-resistant isolate at 1 to >128 ug/ml by broth microdilution method; type: functional; how it was run: as §2
# Salmonella [13] = experiment: Antimicrobial activity against Salmonella serogroup O9 assessed as percent tetracyclin-resistant isolate at 1 to >128 ug/ml by broth microdilution method; type: functional; how it was run: as §2
# [14] = Antimicrobial activity against Salmonella serotype Choleraesuis by broth microdilution method; type: functional, Salmonella enterica subsp. enterica serovar Choleraesuis; conditions: Salmonella enterica; how it was run: as §1
# Salmonella typhimurium [15] = experiment: Antimicrobial activity against Salmonella serotype Typhimurium by broth microdilution method; type: functional, Salmonella enterica subsp. enterica serovar Typhimurium; conditions: Salmonella enterica; how it was run: as §3
# Salmonella [16] = experiment: Antimicrobial activity against Salmonella serogroup O7 by broth microdilution method; type: functional; how it was run: as §3
# Salmonella [17] = experiment: Antimicrobial activity against Salmonella serogroup O8 by broth microdilution method; type: functional; how it was run: as §3
# Salmonella [18] = experiment: Antimicrobial activity against Salmonella serogroup O9 by broth microdilution method; type: functional; how it was run: as §3
# Aeromonas sp. [19] = experiment: Antimicrobial activity against tetracycline-susceptible Aeromonas sp. isolate by broth microdilution method; type: functional; how it was run: as §3
# Aeromonas sp. [20] = experiment: Antimicrobial activity against tetracycline-nonsusceptible Aeromonas sp. isolate by broth microdilution method; type: functional; how it was run: as §3
# Vibrio [21] = experiment: Antimicrobial activity against tetracycline-susceptible Vibrio sp. Isolate by broth microdilution method; type: functional; how it was run: as §3
# Vibrio [22] = experiment: Antimicrobial activity against tetracycline-nonsusceptible Vibrio sp. Isolate by broth microdilution method; type: functional; how it was run: as §3
# Salmonella [23] = experiment: Antimicrobial activity against tetracycline-susceptible Salmonella sp. Isolate by broth microdilution method; type: functional; how it was run: as §3
# Salmonella [24] = experiment: Antimicrobial activity against tetracycline-nonsusceptible Salmonella sp. Isolate by broth microdilution method; type: functional; how it was run: as §3
# Aeromonas caviae [25] = experiment: Antimicrobial activity against tigecycline-intermediate Aeromonas caviae isolate by broth microdilution method; type: functional; how it was run: as §3
# Salmonella [26] = experiment: Antimicrobial activity against Salmonella serogroup O8 assessed as susceptibility level by disk diffusion method; type: functional
# How it was run: (§4)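 Cefotaxime and ciprofloxacin susceptibility taken from routine clinical laboratory reports; disk diffusion per CLSI guidelines.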
# Salmonella [27] = experiment: Antimicrobial activity against Salmonella serogroup O9 assessed as susceptibility level by disk diffusion method; type: functional; how it was run: as §4
# Aeromonas hydrophila [28] = experiment: Antimicrobial activity against Aeromonas hydrophila assessed as susceptibility level by disk diffusion method; type: functional; how it was run: as §4
# Aeromonas caviae [29] = experiment: Antimicrobial activity against Aeromonas caviae assessed as susceptibility level by disk diffusion method; type: functional; how it was run: as §4
# Aeromonas sobria [30] = experiment: Antimicrobial activity against Aeromonas sobria assessed as susceptibility level by disk diffusion method; type: functional; how it was run: as §4
# Salmonella enterica = experiment: Antimicrobial activity against Salmonella serotype Choleraesuis assessed as susceptibility level by disk diffusion method; type: functional
# How it was run: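 Cefotaxime and ciprofloxacin susceptibility was taken from routine laboratory reports. These were generated by disk diffusion according to CLSI guidelines.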
# Salmonella [31] = experiment: Antimicrobial activity against Salmonella serogroup O7 assessed as susceptibility level by disk diffusion method; type: functional; how it was run: as §4
smiles,measurement,setting,value
CN(C)[C@@H]1C(O)=C(C(N)=O)C(=O)[C@@]2(O)C(O)=C3C(=O)c4c(O)cccc4[C@@](C)(O)[C@H]3C[C@@H]12 [TETRACYCLINE],Activity,Vibrio cholerae [1],8%
same,MIC90,Vibrio cholerae [2],1 µg/mL
same,Activity,Aeromonas hydrophila [3],36%
same,Activity,Aeromonas caviae [4],37%
same,Activity,Aeromonas sobria [5],57%
same,MIC90,Aeromonas hydrophila [6],16 µg/mL
same,MIC90,Aeromonas caviae [7],16 µg/mL
same,MIC90,Aeromonas sobria [8],16 µg/mL
same,Activity,[9],84%
same,Activity,Salmonella typhimurium [10],65%
same,Activity,Salmonella [11],38%
same,Activity,Salmonella [12],71%
same,Activity,Salmonella [13],16%
same,MIC90,[14],> 128 µg/mL
same,MIC90,Salmonella typhimurium [15],> 128 µg/mL
same,MIC90,Salmonella [16],> 128 µg/mL
same,MIC90,Salmonella [17],> 128 µg/mL
same,MIC90,Salmonella [18],> 128 µg/mL
same,MIC,Aeromonas sp. [19],≤ 4 µg/mL
same,MIC,Aeromonas sp. [20],≥ 8 µg/mL
same,MIC,Vibrio [21],≤ 4 µg/mL
same,MIC,Vibrio [22],≥ 8 µg/mL
same,MIC,Salmonella [23],≤ 4 µg/mL
same,MIC,Salmonella [24],≥ 8 µg/mL
same,MIC,Aeromonas caviae [25],> 128 µg/mL
O=C(O)c1cn(C2CC2)c2cc(N3CCNCC3)c(F)cc2c1=O [CIPROFLOXACIN],Activity,Salmonella [26],57%
same,Activity,Salmonella [27],96%
same,Activity,Aeromonas hydrophila [28],90%
same,Activity,Aeromonas caviae [29],86%
same,Activity,Aeromonas sobria [30],93%
same,Activity,Salmonella enterica,22%
same,Activity,Salmonella [31],77%
